The record followed here is ChEMBL document CHEMBL4004822, “Thienopyrimidinone Based Sirtuin-2 (SIRT2)-Selective Inhibitors Bind in the Ligand Induced Selectivity Pocket” (J Med Chem, 2017).

The target in the assay is T1, NAD-dependent protein deacetylase sirtuin-2 (Homo sapiens) (UniProt Q8IXJ6).
T1 sequence (whole entry): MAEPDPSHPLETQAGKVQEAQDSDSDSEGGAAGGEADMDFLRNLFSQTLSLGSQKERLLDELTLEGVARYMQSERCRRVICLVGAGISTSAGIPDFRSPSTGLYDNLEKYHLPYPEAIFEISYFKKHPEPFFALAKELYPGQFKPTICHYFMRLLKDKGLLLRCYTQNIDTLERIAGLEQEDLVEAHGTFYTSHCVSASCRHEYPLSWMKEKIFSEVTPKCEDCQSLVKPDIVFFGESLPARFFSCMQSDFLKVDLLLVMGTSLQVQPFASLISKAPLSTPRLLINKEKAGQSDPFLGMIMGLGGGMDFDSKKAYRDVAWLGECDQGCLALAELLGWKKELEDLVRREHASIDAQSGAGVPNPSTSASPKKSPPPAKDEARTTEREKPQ
The experiment in a line: Inhibition of recombinant human C-terminal His-tagged SIRT2 (50 to 389 end residues) expressed in Escherichia coli at 10 uM using p53 derived (379 to 382 residues) fluorogenic peptide substrate RHKK(Ac)-AMC preincubated for 10 mins followed by substrate addition in presence of NAD+ by fluorescence assay relative to control. In outline:
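Two-step fluorogenic assay with p53 379–382 RHKK(Ac)-AMC. Compound (from 10 mM DMSO stock) preincubated ~10 min with human SIRT before substrate addition. Developer then releases fluorophore, read at ex 360/em 460 nm.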

For the molecule `COc1cccc(Cn2cnc3sc4c(c3c2=O)CCC(NCCc2ccncc2)C4)c1` (stereo not drawn), the inhibition – broadly, the drop in the measured response relative to a control, in per cent – turned out to be 39%.
Under `O=c1c2c3c(sc2ncn1Cc1ccc2ccccc2c1)CC(NCc1cccc(F)c1)CC3` (stereo not drawn) stands 56%; under `O=c1c2c3c(sc2ncn1Cc1cccc2ccccc12)CC(NCCC1CCCCC1)CC3` (stereo not drawn), 65%; under `COCCNC1CCc2c(sc3ncn(Cc4cccc5ccccc45)c(=O)c23)C1` (stereo not drawn), 35%.
Next, `O=c1c2c3c(sc2ncn1Cc1cccc2ccccc12)CC(NC1CCCC1)CC3` (stereo not drawn): 61%; `COc1cccc(Cn2cnc3sc4c(c3c2=O)CCC(NCC2CCCCC2)C4)c1` (stereo not drawn): 62%.
For `N#Cc1ccc(CNC2CCc3c(sc4ncn(Cc5cccc6ccccc56)c(=O)c34)C2)cc1` (stereo not drawn), the inhibition worked out at 66%.
As to `O=c1c2c3c(sc2ncn1Cc1cccc2cccnc12)CC(NCc1ccccc1F)CC3` (stereo not drawn), the inhibition amounted to 49%.
Under `COc1ccc2ccccc2c1Cn1cnc2sc3c(c2c1=O)CCC(NCCNC(C)=O)C3` (stereo not drawn) stands 44%; under `O=c1c2c3c(sc2ncn1Cc1cccc(-c2ccccc2)c1)CC(NCc1ccccc1F)CC3` (stereo not drawn), 43%.
Next, `COc1cccc(NC2CCc3c(sc4ncn(Cc5ccc(OC)c6ccccc56)c(=O)c34)C2)c1` (stereo not drawn): 25%; `COc1ccc(Cn2cnc3sc4c(c3c2=O)CCC(NCCNC(C)=O)C4)c2ccccc12` (stereo not drawn): 58%.
Under `COc1cccc(CNC2CCc3c(sc4ncn(Cc5ccc6ccccc6c5)c(=O)c34)C2)c1` (stereo not drawn) stands 51%; under `COc1ccc(CNC2CCc3c(sc4ncn(Cc5ccccc5)c(=O)c34)C2)cn1` (stereo not drawn), 48%.
On to `COc1ccccc1CNC1CCc2c(sc3ncn(Cc4ccccc4)c(=O)c23)C1` (stereo not drawn), for which the inhibition was found to be 46%.
Under `O=c1c2c3c(sc2ncn1Cc1ccc2ccccc2c1)CC(NCc1cccs1)CC3` (stereo not drawn) stands 62%; under `Cc1cccc(NC2CCc3c(sc4ncn(Cc5ccc6ccccc6c5)c(=O)c34)C2)c1` (stereo not drawn), 31%.
Next, `COc1cccc(Cn2cnc3sc4c(c3c2=O)CCC(NCC2CCCO2)C4)c1` (stereo not drawn): 3%; `N#Cc1ccc(CNC2CCc3c(sc4ncn(Cc5cccc(-c6ccccc6)c5)c(=O)c34)C2)cc1` (stereo not drawn): 75%.
Next, `O=c1c2c3c(sc2ncn1Cc1ccccc1)CC(NCc1ccco1)CC3` (stereo not drawn): 33%.
Turning to `O=c1c2c3c(sc2ncn1Cc1cccc2cccnc12)CC(NC1CCOCC1)CC3` (stereo not drawn), the inhibition was determined as 51%.
Under `O=c1c2c3c(sc2ncn1Cc1cccc2cccnc12)CC(NCc1cncnc1)CC3` (stereo not drawn) stands 75%; under `O=c1c2c3c(sc2ncn1Cc1ccc2ccccc2c1)CC(NC1CCc2ccccc21)CC3` (stereo not drawn), 60%.
Under `O=c1c2c3c(sc2ncn1Cc1ccc2ccccc2c1)CC(NCCN1CCOCC1)CC3` (stereo not drawn) stands 47%; under `O=c1c2c3c(sc2ncn1Cc1cccc2ccccc12)CC(NCc1cccs1)CC3` (stereo not drawn), 54%; under `COc1ccccc1Cn1cnc2sc3c(c2c1=O)CCC(NCc1ccco1)C3` (stereo not drawn), 43%.
Next, `COc1cccc(Cn2cnc3sc4c(c3c2=O)CCC(NCc2ccccn2)C4)c1` (stereo not drawn): 18%; `O=c1c2c3c(sc2ncn1Cc1cccc2ccccc12)CC(NC1CCOCC1)CC3` (stereo not drawn): 59%; `COCCNC1CCc2c(sc3ncn(Cc4ccc(OC)c5ccccc45)c(=O)c23)C1` (stereo not drawn): 70%.
Turning to `COc1ccccc1NC1CCc2c(sc3ncn(Cc4cccc(-c5ccccc5)c4)c(=O)c23)C1` (stereo not drawn), the inhibition was found to be 26%.
Next, `COc1ccc(CNC2CCc3c(sc4ncn(Cc5ccccc5OC)c(=O)c34)C2)cc1` (stereo not drawn): 67%; `COc1ccc(Cn2cnc3sc4c(c3c2=O)CCC(NCc2cccc(Cl)c2)C4)c2ccccc12` (stereo not drawn): 6.5%; `COc1cccc(Cn2cnc3sc4c(c3c2=O)CCC(NCc2ccccc2)C4)c1` (stereo not drawn): 64%.
Under `Cc1ccc(NC2CCc3c(sc4ncn(Cc5ccc6ccccc6c5)c(=O)c34)C2)cc1` (stereo not drawn) stands 29%; under `COc1ccc(Cn2cnc3sc4c(c3c2=O)CCC(NCc2cccc(F)c2)C4)c2ccccc12` (stereo not drawn), 59%; under `COc1cccc(NC2CCc3c(sc4ncn(Cc5cccc6cccnc56)c(=O)c34)C2)c1` (stereo not drawn), 67%.
With `COc1cccc(Cn2cnc3sc4c(c3c2=O)CCC(NCc2ccco2)C4)c1` (stereo not drawn), the inhibition was 33%.
As for `O=c1c2c3c(sc2ncn1Cc1ccc2ccccc2c1)CC(NC1CCCC1)CC3` (stereo not drawn), the inhibition is 63%.
In the case of `COc1ccccc1Cn1cnc2sc3c(c2c1=O)CCC(NCC1CCCO1)C3` (stereo not drawn), the inhibition worked out at 27%.
Turning to `Cc1cccc(NC2CCc3c(sc4ncn(Cc5cccc6cccnc56)c(=O)c34)C2)c1` (stereo not drawn), the inhibition was found to be 62%.
As to `O=c1c2c3c(sc2ncn1Cc1ccc2ccccc2c1)CC(NCCC1CCCCC1)CC3` (stereo not drawn), the inhibition came to 59%.
`O=c1c2c3c(sc2ncn1Cc1cccc(-c2ccccc2)c1)CC(NC1CCc2ccccc21)CC3` (stereo not drawn): the inhibition amounted to 45%.
`COc1ccccc1CCNC1CCc2c(sc3ncn(Cc4c(OC)ccc5ccccc45)c(=O)c23)C1` (stereo not drawn): the inhibition was determined as 65%.
Next, `COCCNC1CCc2c(sc3ncn(Cc4ccc5ccccc5c4)c(=O)c23)C1` (stereo not drawn): 45%; `O=c1c2c3c(sc2ncn1Cc1cccc2cccnc12)CC(NCC1CCOC1)CC3` (stereo not drawn): 60%.
With `O=c1c2c3c(sc2ncn1Cc1cccc2cccnc12)CC(NC1CCCC1)CC3` (stereo not drawn), the inhibition was determined as 30%.
`Cc1cccc(NC2CCc3c(sc4ncn(Cc5cccc(-c6ccccc6)c5)c(=O)c34)C2)c1` (stereo not drawn): the inhibition came out at 28%.
Turning to `Cc1cccc(NC2CCc3c(sc4ncn(Cc5cccc6ccccc56)c(=O)c34)C2)c1` (stereo not drawn), the inhibition came to 41%.
For `COc1ccccc1Cn1cnc2sc3c(c2c1=O)CCC(NCc1c(C)nn(C)c1C)C3` (stereo not drawn), the inhibition came out at 37%.
As for `COc1cccc(Cn2cnc3sc4c(c3c2=O)CCC(NCc2ccccc2Cl)C4)c1` (stereo not drawn), the inhibition is 68%.
On to `COc1ccccc1Cn1cnc2sc3c(c2c1=O)CCC(NCc1cncnc1)C3` (stereo not drawn), for which the inhibition amounted to 45%.
On to `COc1ccc2ccccc2c1Cn1cnc2sc3c(c2c1=O)CCC(NCCN1CCOCC1)C3` (stereo not drawn), for which the inhibition turned out to be 70%.
Under `COc1ccc(NC2CCc3c(sc4ncn(Cc5ccc(OC)c6ccccc56)c(=O)c34)C2)cc1` (stereo not drawn) stands 41%; under `COc1ccc(Cn2cnc3sc4c(c3c2=O)CCC(NCc2cccs2)C4)c2ccccc12` (stereo not drawn), 71%.
Next, `Cc1nn(C)c(C)c1CNC1CCc2c(sc3ncn(Cc4cccc5cccnc45)c(=O)c23)C1` (stereo not drawn): 74%; `O=c1c2c3c(sc2ncn1Cc1ccc2ccccc2c1)CC(NCc1ccccc1F)CC3` (stereo not drawn): 51%.
As to `O=c1c2c3c(sc2ncn1Cc1ccccc1)CC(NCc1cccnc1)CC3` (stereo not drawn), the inhibition is 42%.
For `COc1cccc(CNC2CCc3c(sc4ncn(Cc5cccc6cccnc56)c(=O)c34)C2)c1` (stereo not drawn), the inhibition is 78%.
Under `COc1cccc(Cn2cnc3sc4c(c3c2=O)CCC(NCc2cncnc2)C4)c1` (stereo not drawn) stands 18%; under `O=c1c2c3c(sc2ncn1Cc1cccc(-c2ccccc2)c1)CC(NCc1cccc(F)c1)CC3` (stereo not drawn), 63%.
Turning to `O=c1c2c3c(sc2ncn1Cc1ccc2ccccc2c1)CC(NCc1cccc(Cl)c1)CC3` (stereo not drawn), the inhibition came out at 49%.
Next, `O=c1c2c3c(sc2ncn1Cc1cccc2ccccc12)CC(NC1CCCc2ccccc21)CC3` (stereo not drawn): 51%; `O=c1c2c3c(sc2ncn1Cc1ccc2ccccc2c1)CC(NC1CCCc2ccccc21)CC3` (stereo not drawn): 37%.
In the case of `COc1ccc(Cn2cnc3sc4c(c3c2=O)CCC(Nc2ccc(C)cc2)C4)c2ccccc12` (stereo not drawn), the inhibition was 35%.
Under `O=c1c2c3c(sc2ncn1Cc1cccc(-c2ccccc2)c1)CC(Nc1ccc2c(c1)OCO2)CC3` (stereo not drawn) stands 33%; under `O=c1c2c3c(sc2ncn1Cc1ccc2ccccc2c1)CC(NCc1ccccc1Cl)CC3` (stereo not drawn), 43%.
On to `COc1cccc(Cn2cnc3sc4c(c3c2=O)CCC(NCCc2cccnc2)C4)c1` (stereo not drawn), for which the inhibition came out at 40%.
Next, `COc1ccccc1CCNC1CCc2c(sc3ncn(Cc4ccc(OC)c5ccccc45)c(=O)c23)C1` (stereo not drawn): 69%; `COc1ccccc1CNC1CCc2c(sc3ncn(Cc4cccc5ccccc45)c(=O)c23)C1` (stereo not drawn): 60%; `O=c1c2c3c(sc2ncn1Cc1ccccc1)CC(NCc1ccncc1)CC3` (stereo not drawn): 33%.
Under `O=c1c2c3c(sc2ncn1Cc1cccc2ccccc12)CC(NC1CCc2ccccc21)CC3` (stereo not drawn) stands 58%.
Turning to `O=c1c2c3c(sc2ncn1Cc1cccc2cccnc12)CC(Nc1ccc2c(c1)OCO2)CC3` (stereo not drawn), the inhibition turned out to be 76%.
Next, `O=c1c2c3c(sc2ncn1Cc1cccc(-c2ccccc2)c1)CC(NCc1cccs1)CC3` (stereo not drawn): 66%; `COc1cccc(Cn2cnc3sc4c(c3c2=O)CCC(NCc2cccnc2)C4)c1` (stereo not drawn): 27%.
Next, `COCCNC1CCc2c(sc3ncn(Cc4c(OC)ccc5ccccc45)c(=O)c23)C1` (stereo not drawn): 44%; `COc1ccccc1CCNC1CCc2c(sc3ncn(Cc4cccc(-c5ccccc5)c4)c(=O)c23)C1` (stereo not drawn): 65%; `COc1cccc(Cn2cnc3sc4c(c3c2=O)CCC(NC2CCc3ccccc32)C4)c1` (stereo not drawn): 64%.
For `COc1ccc(Cn2cnc3sc4c(c3c2=O)CCC(NCCN2CCOCC2)C4)c2ccccc12` (stereo not drawn), the inhibition turned out to be 76%.
